{"source": "ChEMBL document CHEMBL3244336", "about": "“Antitumor agents. 1. 1,4-Bis[(aminoalkyl)amino]-9,10-anthracenediones” (J Med Chem, 1979)", "key": {"[1]": {"test_system": "P388", "assay": "Antitumor activity against mouse P388 cells allografted in mouse assessed as increase of median life span at 300 mg/kg, ip on day 1, 5 and 9 measured up to 60 days relative to control", "format": "functional", "details": "route intraperitoneal", "procedure,_shortened": "(§1)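 BDF1 or CDF1 mice inoculated ip with ascitic P388 leukemia cells. Dosing ip on days 1, 5 and 9. Deaths recorded for 60 days; % increase in median life span over controls. \"Cures\" are survivors/total at 60 days.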"}, "[2]": {"test_system": "P388", "assay": "Antitumor activity against mouse P388 cells allografted in mouse assessed as disease cure at 300 mg/kg, ip on day 1, 5 and 9 measured up to 60 days", "format": "functional, organism-based", "design": "dose 300 mg/kg", "procedure,_shortened": "(§2)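 BDF1 or CDF1 mice inoculated ip with ascitic P388 leukemia cells, dosed ip on days 1, 5 and 9. Deaths recorded for 60 days; \"cures\" taken as number of survivors/total at 60 days.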"}, "[3]": {"test_system": "P388", "assay": "Antitumor activity against mouse P388 cells allografted in mouse assessed as increase of median life span at 250 mg/kg, ip on day 1, 5 and 9 measured up to 60 days relative to control", "format": "functional", "details": "route intraperitoneal", "procedure,_shortened": "as §1"}, "[4]": {"test_system": "P388", "assay": "Antitumor activity against mouse P388 cells allografted in mouse assessed as disease cure at 250 mg/kg, ip on day 1, 5 and 9 measured up to 60 days", "format": "functional, organism-based", "design": "dose 250 mg/kg", "procedure,_shortened": "as §2"}, "[5]": {"test_system": "P388", "assay": "Antitumor activity against mouse P388 cells allografted in ip dosed mouse assessed as minimum effective dose administered as single dose", "format": "functional", "details": "read-out: MED", "procedure,_shortened": "(§3)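 Drug given ip to P388 tumor-bearing mice, either once as a single dose or once each 4 days for three injections. Minimum effective dose defined as the dose giving 40% increase in life span over control, read from regression lines of log dose-response data.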"}, "[6]": {"test_system": "P388", "assay": "Antitumor activity against mouse P388 cells allografted in mouse assessed as increase of median life span at 5 mg/kg, ip on day 1, 5 and 9 measured up to 60 days relative to control", "format": "functional", "details": "route intraperitoneal", "procedure,_shortened": "as §1"}, "[7]": {"test_system": "B16", "assay": "Antitumor activity against mouse B16 cells allografted in BDF1 mouse assessed as increase of median life span at 0.8 mg/kg, ip on day 1 to 9 measured up to 80 days relative to control", "format": "functional", "details": "route intraperitoneal", "procedure,_shortened": "(§4)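 BDF1 mice implanted ip with a homogenate from 0.05 g of B16 tumor. Test agent given ip on days 1-9. Deaths recorded for 80 days. Result is % increase in median life span over untreated controls. \"Cures\" are survivors/total at 80 days.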"}, "[8]": {"test_system": "P388", "assay": "Antitumor activity against mouse P388 cells allografted in ip dosed mouse assessed as minimum effective dose administered as once each 4 days for 3 total injection", "format": "functional", "details": "96 h, read-out: MED", "procedure,_shortened": "as §3"}, "[9]": {"assay": "Toxicity in […] assessed as maximum tolerated dose administered as single dose", "format": "organism-based, P388", "details": "mouse, in vivo, ip"}, "[10]": {"assay": "Toxicity in […] assessed as maximum tolerated dose administered as once each 4 days for 3 total injection", "format": "organism-based, P388", "details": "mouse, in vivo, ip"}, "[11]": {"test_system": "P388", "assay": "Antitumor activity against mouse P388 cells allografted in mouse assessed as increase of median life span at 50 mg/kg, ip on day 1, 5 and 9 measured up to 60 days relative to control", "format": "functional", "details": "route intraperitoneal", "procedure,_shortened": "as §1"}, "[12]": {"test_system": "P388", "assay": "Antitumor activity against mouse P388 cells allografted in mouse assessed as disease cure at 50 mg/kg, ip on day 1, 5 and 9 measured up to 60 days", "format": "functional, organism-based", "design": "dose 50 mg/kg", "procedure,_shortened": "as §2"}, "[13]": {"test_system": "B16", "assay": "Antitumor activity against mouse B16 cells allografted in BDF1 mouse assessed as increase of median life span at 25 mg/kg, ip on day 1 to 9 measured up to 80 days relative to control", "format": "functional", "details": "route intraperitoneal", "procedure,_shortened": "as §4"}, "[14]": {"test_system": "B16", "assay": "Antitumor activity against mouse B16 cells allografted in BDF1 mouse assessed as disease cure at 25 mg/kg, ip on day 1 to 9 measured up to 80 days", "format": "functional, organism-based", "design": "dose 25 mg/kg", "procedure,_shortened": "(§5)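 BDF1 mice implanted ip with homogenate from 0.05 g of B16 tumor, then dosed ip on days 1-9. Deaths recorded for 80 days; \"cures\" scored as survivors/total at 80 days.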"}, "[15]": {"test_system": "B16", "assay": "Antitumor activity against mouse B16 cells allografted in BDF1 mouse assessed as increase of median life span at 50 mg/kg, ip on day 1 to 9 measured up to 80 days relative to control", "format": "functional", "details": "route intraperitoneal", "procedure,_shortened": "as §4"}, "[16]": {"test_system": "P388", "assay": "Antitumor activity against mouse P388 cells allografted in mouse assessed as increase of median life span at 400 mg/kg, ip on day 1 to 9 measured up to 60 days relative to control", "format": "functional", "details": "route intraperitoneal", "procedure,_shortened": "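BDF1 or CDF1 mice inoculated ip with ascitic P388 leukemia cells. Dosing ip on days 1-9. Deaths followed for 60 days; % increase in median life span over controls.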"}, "[17]": {"test_system": "P388", "assay": "Antitumor activity against mouse P388 cells allografted in mouse assessed as disease cure at 400 mg/kg, ip on day 1 to 9 measured up to 60 days", "format": "functional, organism-based", "design": "dose 400 mg/kg", "procedure,_shortened": "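P388 ascitic leukemia cells given ip to BDF1 or CDF1 mice; ip dosing on days 1-9. Deaths followed for 60 days, cures expressed as survivors/total at 60 days.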"}, "[18]": {"test_system": "B16", "assay": "Antitumor activity against mouse B16 cells allografted in BDF1 mouse assessed as increase of median life span at 400 mg/kg, ip on day 1 to 9 measured up to 80 days relative to control", "format": "functional", "details": "route intraperitoneal", "procedure,_shortened": "as §4"}, "[19]": {"test_system": "B16", "assay": "Antitumor activity against mouse B16 cells allografted in BDF1 mouse assessed as disease cure at 400 mg/kg, ip on day 1 to 9 measured up to 80 days", "format": "functional, organism-based", "design": "dose 400 mg/kg", "procedure,_shortened": "as §5"}, "[20]": {"test_system": "P388", "assay": "Antitumor activity against mouse P388 cells allografted in mouse assessed as increase of median life span at 12.5 mg/kg, ip on day 1, 5 and 9 measured up to 60 days relative to control", "format": "functional", "details": "route intraperitoneal", "procedure,_shortened": "as §1"}, "[21]": {"test_system": "B16", "assay": "Antitumor activity against mouse B16 cells allografted in BDF1 mouse assessed as increase of median life span at 3.1 mg/kg, ip on day 1 to 9 measured up to 80 days relative to control", "format": "functional", "details": "route intraperitoneal", "procedure,_shortened": "as §4"}, "[22]": {"test_system": "P388", "assay": "Antitumor activity against mouse P388 cells allografted in mouse assessed as increase of median life span at 6.2 mg/kg, ip on day 1, 5 and 9 measured up to 60 days relative to control", "format": "functional", "details": "route intraperitoneal", "procedure,_shortened": "as §1"}, "[23]": {"test_system": "P388", "assay": "Antitumor activity against mouse P388 cells allografted in mouse assessed as disease cure at 6.2 mg/kg, ip on day 1, 5 and 9 measured up to 60 days", "format": "functional, organism-based", "design": "dose 6.2 mg/kg", "procedure,_shortened": "as §2"}, "[24]": {"test_system": "B16", "assay": "Antitumor activity against mouse B16 cells allografted in BDF1 mouse assessed as disease cure at 3.1 mg/kg, ip on day 1 to 9 measured up to 80 days", "format": "functional, organism-based", "design": "dose 3.1 mg/kg", "procedure,_shortened": "as §5"}, "[25]": {"test_system": "B16", "assay": "Antitumor activity against mouse B16 cells allografted in BDF1 mouse assessed as disease cure at 50 mg/kg, ip on day 1 to 9 measured up to 80 days", "format": "functional, organism-based", "design": "dose 50 mg/kg", "procedure,_shortened": "as §5"}}, "note": "Activity calls are given as the source filed them.", "data": [{"compound": "C[N+](C)(C)CCNc1ccc(NCC[N+](C)(C)C)c2c1C(=O)c1ccccc1C2=O", "values": [{"measurement": "ILS at 300 mg/kg", "setting": "[1]", "value": 0, "unit": "%"}, {"measurement": "Activity", "setting": "[2]", "value": "inactive"}]}, {"compound": "O=C1c2ccccc2C(=O)c2c(NCCc3ccccn3)ccc(NCCc3ccccn3)c21", "values": [{"measurement": "ILS at 250 mg/kg", "setting": "[3]", "value": 0, "unit": "%"}, {"measurement": "Activity", "setting": "[4]", "value": "inactive"}]}, {"compound": "COc1cccc2c1C(=O)c1c(O)c3c(c(O)c1C2=O)C[C@@](O)(C(=O)CO)C[C@@H]3O[C@H]1C[C@H](N)[C@H](O)[C@H](C)O1", "note": "[DOXORUBICIN]", "values": [{"measurement": "minimal effective dose", "setting": "[5]", "value": 0.35, "unit": "mg/kg"}, {"measurement": "ILS at 5 mg/kg", "setting": "[6]", "value": 159, "unit": "%"}, {"measurement": "ILS at 0.8 mg/kg", "setting": "[7]", "value": 275, "unit": "%"}, {"measurement": "minimal effective dose", "setting": "[8]", "value": 0.14, "unit": "mg/kg"}, {"measurement": "MTD", "setting": "[9]", "value": 13.1, "unit": "mg/kg"}, {"measurement": "MTD at 96 h", "setting": "[10]", "value": 2.7, "unit": "mg/kg"}]}, {"compound": "CN(C)CCCNc1ccc(NCCCN(C)C)c2c1C(=O)c1c(O)ccc(O)c1C2=O", "values": [{"measurement": "ILS at 50 mg/kg", "setting": "[11]", "value": 29, "unit": "%"}, {"measurement": "Activity", "setting": "[12]", "value": "inactive"}, {"measurement": "ILS at 25 mg/kg", "setting": "[13]", "value": 25, "unit": "%"}, {"measurement": "Activity", "setting": "[14]", "value": "inactive"}]}, {"compound": "O=C1c2ccccc2C(=O)c2c(NCCN(CCO)CCO)ccc(NCCN(CCO)CCO)c21", "values": [{"measurement": "ILS at 300 mg/kg", "setting": "[1]", "value": 73, "unit": "%"}, {"measurement": "Activity", "setting": "[2]", "value": "inactive"}, {"measurement": "ILS at 50 mg/kg", "setting": "[15]", "value": 88, "unit": "%"}]}, {"compound": "CN(C)CCNc1ccc(NCCN(C)C)c2c1C(=O)c1ccc(O)c(O)c1C2=O", "values": [{"measurement": "ILS at 50 mg/kg", "setting": "[11]", "value": 57, "unit": "%"}, {"measurement": "Activity", "setting": "[12]", "value": "inactive"}, {"measurement": "ILS at 25 mg/kg", "setting": "[13]", "value": 60, "unit": "%"}]}, {"compound": "O=C1c2ccccc2C(=O)c2c(NCCN3CCOCC3)ccc(NCCN3CCOCC3)c21", "values": [{"measurement": "ILS at 400 mg/kg", "setting": "[16]", "value": 119, "unit": "%"}, {"measurement": "Activity", "setting": "[17]", "value": "inactive"}, {"measurement": "ILS at 400 mg/kg", "setting": "[18]", "value": 33, "unit": "%"}, {"measurement": "Activity", "setting": "[19]", "value": "inactive"}]}, {"compound": "CC(O)CNCCNc1ccc(NCCNCC(C)O)c2c1C(=O)c1c(O)ccc(O)c1C2=O", "note": "(centres undefined)", "values": [{"measurement": "ILS at 12.5 mg/kg", "setting": "[20]", "value": 255, "unit": "%"}, {"measurement": "ILS at 3.1 mg/kg", "setting": "[21]", "value": 240, "unit": "%"}]}, {"compound": "CNCCNc1ccc(NCCNC)c2c1C(=O)c1c(O)ccc(O)c1C2=O", "values": [{"measurement": "ILS at 6.2 mg/kg", "setting": "[22]", "value": 118, "unit": "%"}, {"measurement": "Activity", "setting": "[23]", "value": "inactive"}, {"measurement": "Activity", "setting": "[24]", "value": "inactive"}, {"measurement": "ILS at 3.1 mg/kg", "setting": "[21]", "value": 210, "unit": "%"}]}, {"compound": "O=C1c2c(O)ccc(O)c2C(=O)c2c(NCCN3CCCCC3)ccc(NCCN3CCCCC3)c21", "values": [{"measurement": "ILS at 300 mg/kg", "setting": "[1]", "value": 40, "unit": "%"}, {"measurement": "Activity", "setting": "[2]", "value": "inactive"}, {"measurement": "ILS at 50 mg/kg", "setting": "[15]", "value": 0, "unit": "%"}, {"measurement": "Activity", "setting": "[25]", "value": "inactive"}]}]}
